In ChEMBL document CHEMBL5150073, “Photocaged DNA-Binding Photosensitizer Enables Photocontrol of Nuclear Entry for Dual-Targeted Photodynamic Therapy” (J Med Chem, 2022):
Blank lines part the entries; values can stand above or below the compound they belong to. The source made the active and inactive calls. The rule behind the calls is not given here.

Key:
[1] = Drug localization in nucleus of human MCF7 cells assessed as increase in cyan fluorescence of 3-bromo-2-(4-carbamimidoylphenyl)-1H-indole-6-carboxamidine excitation at 3 uM incubated for 1 hr in dark by DAPI filter based analysis; assay type: ADME, subcellular; conditions: mcf7, 1 h
Calf thymus DNA [2] = experiment: Binding affinity to calf thymus DNA assessed as fold change in fluorescence quenching of 3-bromo-2-(4-carbamimidoylphenyl)-1H-indole-6-carboxamidine; assay type: nucleic-acid assay; conditions: Bos taurus
Calf thymus DNA [3] = experiment: Binding affinity to calf thymus DNA assessed as dissociation constant by fluorescence based analysis; assay type: nucleic-acid assay, Bos taurus
How it was run: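 Fluorescence titration: compound at 20 μM in PBS pH 7.4, calf thymus DNA added in 10 μM steps until emission plateaued (~60 μM). Excitation 345 nm, emission 350–650 nm. KD obtained by fitting a one-site total saturation binding model (nonspecific binding proportional to ligand). Triplicate independent samples.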

[4] = Drug localization in nucleus of human MCF7 cells assessed as increase in cyan fluorescence at 3 uM incubated for 1 hr by DAPI filter based analysis; assay type: ADME, subcellular; conditions: mcf7, 1 h
MCF7 [5] = experiment: Induction of DNA damage in human MCF7 cells assessed as double strand breaks by measuring pink foci formation in nucleus at 3 uM incubated for 2 hrs followed by irradiation with 8 J/cm^2 UV irradiation for 5 mins by gammaH2A.X antibody/Alexa 488/DAPI staining based fluorescence analysis; assay type: functional, cell-based
How it was run: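 MCF7 cells treated with compound at 3 μM, then illuminated with 480 nm (15 min, 2.3 J cm⁻²) plus UV (5 min, 8.0 J cm⁻²), or with UV alone. Left 2 h, fixed, stained with Alexa 488-tagged γH2AX antibody and DAPI counterstain. Nuclear foci imaged.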

MCF7 [6] = experiment: Photocytotoxicity against human MCF7 cells assessed as reduction in cell viability incubated for 1 hr under dark condition followed by washout and measured after 24 hrs by MTT assay; assay type: functional
How it was run: (§1)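 Cells (MCF7, A549, HeLa) incubated 1 h with compound (BB probes 0–32 μM, Br-DAPI 0–64 μM) and washed once. Light arms: 480 nm (15 min, 2.3 J cm⁻²) with or without UV (5 min, 8.0 J cm⁻²), or UV only; dark controls unilluminated. Cells kept overnight in growth medium, then MTT read 24 h post-treatment. CC50 taken relative to untreated cells. n = 3.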

MCF7 [7] = experiment: Photocytotoxicity against human MCF7 cells assessed as reduction in cell viability incubated for 1 hr followed by washout and irradiation with 8 J/cm^2 UV irradiation for 5 mins and measured after 24 hrs by MTT assay; assay type: functional; conditions: MCF7, light or radiation study; how it was run: as §1
[8] = Drug uptake in human MCF7 cells cultured as […] spheroids assessed as increase in green fluorescence in nuclear background at 10 uM incubated overnight under dark condition by DAPI filter based fluorescence analysis; assay type: ADME, cell-based; conditions: mcf7, 10 µM
MCF7 [9] = experiment: Photocytotoxicity against human MCF7 cells assessed as reduction in cell viability incubated for 1 hr followed by washout and irradiation with 8 J/cm^2 UV irradiation for 5 mins and measured after 24 hrs by MTT assay
MCF7 [10] = experiment: Photorelease activity in human MCF7 cells assessed as 3-bromo-2-(4-carbamimidoylphenyl)-1H-indole-6-carboxamidine release by measuring bright cyan fluorescence in nucleus at 3 uM incubated for 1 hr followed by illumination with 1.6 J/cm^2 for 10 mins by DAPI filter based analysis; assay type: ADME, cell-based; conditions: mcf7, 1.167 h, time 70 min
How it was run: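 MCF7 cells given compound (3 μM) for 1 h, washed once with PBS, imaged. DAPI filter set (ex 350–405, em 415–470 nm) used for Br-DAPI cyan signal; EGFP filter set (ex 450–495, em 500–550 nm) used for WinterGreen green signal. Cells imaged dark, then after 480 nm illumination (10 min, 1.6 J cm⁻²).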

[11] = Aqueous stability of the compound in PBS at pH 7.4 assessed as hydrolysis of carbamate to release 3-bromo-2-(4-carbamimidoylphenyl)-1H-indole-6-carboxamidine at 0.8 uM incubated for 3 hrs by fluorescence based analysis; assay type: physicochemical; conditions: buffer, pH 7.4, 3 h
[12] = (§2) Stability of compound in human MCF7 cells assessed as esterase-mediated 3-bromo-2-(4-carbamimidoylphenyl)-1H-indole-6-carboxamidine release by measuring cyan fluorescence at 2 uM incubated for 1 hr followed by compound washout and further incubated for 1 hr on heated microscopic stage by DAPI filter based fluorescence analysis; assay type: ADME, cell-based; conditions: mcf7, 1 h
How it was run: (§3)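 Cells incubated with compound (2 μM) for 1 h, washed once with PBS, then kept a further 1 h in the dark on a heated microscope stage. Nuclear cyan fluorescence imaged with the DAPI filter set at 0 h and 2 h time points.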

[13] = as §2, with “A549” for “MCF7”; assay type: ADME, cell-based; conditions: a549, 1 h; how it was run: as §3
[14] = as §2, with “HeLa” for “MCF7”; assay type: ADME, cell-based; how it was run: as §3
[15] = Induction of ROS production in PBS at pH 7.4 at 1 uM irradiated with 480 nm 2.3 J/cm^2 light for 15 mins with 2-photon irradiation by DCFH2-DA probe based analysis; assay type: functional
MCF7 [16] = experiment: Induction of ROS production in human MCF7 cells at 2 uM incubated for 1 hr in dark followed by irradiation with 480 nm 2.3 J/cm^2 light for 15 mins with 8 J/cm^2 UV irradiation for 5 mins by DCFH2-DA probe based analysis; assay type: functional, cell-based; conditions: time 80.0 min
How it was run: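 MCF7 cells incubated with compound (2 μM) 1 h in the dark, washed, loaded with 10 μM DCFH2DA for 30 min, washed. DCF green fluorescence imaged after 480 nm illumination (15 min, 2.3 J cm⁻²), then after added 365 nm UV (5 min, 8.0 J cm⁻²). Mean fluorescence intensity quantified.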

MCF7 [17] = experiment: Photocytotoxicity against human MCF7 cells assessed as reduction in cell viability incubated for 1 hr followed by washout and irradiation with 480 nm 2.3 J/cm^2 light for 15 mins and measured after 24 hrs by MTT assay; assay type: functional; conditions: MCF7, light or radiation study; how it was run: as §1
MCF7 [18] = experiment: Photocytotoxicity against human MCF7 cells assessed as reduction in cell viability incubated for 1 hr followed by washout and irradiation with 480 nm 2.3 J/cm^2 light for 15 mins with 8 J/cm^2 UV irradiation for 5 mins and measured after 24 hrs by MTT assay; assay type: functional; conditions: MCF7, light or radiation study; how it was run: as §1
[19] = Photorelease ability in PBS at pH 7.4 assessed as 3-bromo-2-(4-carbamimidoylphenyl)-1H-indole-6-carboxamidine release by measuring change in emission spectra at 1 uM incubated in presence of CT-DNA and irradiated with 3.1 J/cm^2 mercury lamp light for 20 mins; assay type: functional
[20] = Photorelease activity in PBS at pH 7.4 assessed as 3-bromo-2-(4-carbamimidoylphenyl)-1H-indole-6-carboxamidine release by measuring increase in fluorescence intensity at 50 uM in presence of CT-DNA incubated for 3 hrs under dark condition by RP-HPLC analysis; assay type: functional
How it was run: (§4)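 Samples at 50 μM in PBS pH 7.4 were either kept 3 h at 37 °C in the dark or illuminated 20 min at 480 nm (450–495 nm filter, 3.1 J cm⁻²). Analysed by RP-HPLC on a C18 analytical column with absorbance at 345 nm; retention times recorded. n = 2 independent samples.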

[21] = Photorelease activity in PBS at pH 7.4 assessed as 3-bromo-2-(4-carbamimidoylphenyl)-1H-indole-6-carboxamidine release by measuring time at when peak observed at 50 uM in presence of CT-DNA illuminated with 3.1 J/cm^2 480 nm illumination for 20 mins by RP-HPLC analysis; assay type: functional; how it was run: as §4
[22] = Photorelease activity in PBS at pH 7.4 assessed as wintergreen release at 50 uM in presence of CT-DNA illuminated with 3.1 J/cm^2 480 nm illumination for 20 mins by RP-HPLC analysis; assay type: functional; how it was run: as §4

Drug uptake [1]: Active | fold change (FC) (Calf thymus DNA [2]): 4
SMILES: COC(=O)/N=C(/N)c1ccc2c(Br)c(-c3ccc(C(=N)N)cc3)[nH]c2c1

Drug uptake [4]: Active | Drug uptake [8]: Active
SMILES: N=C(N)c1ccc(-c2[nH]c3cc(C(=N)N)ccc3c2Br)cc1
Kd (Calf thymus DNA [3]): 19 µM | Activity (MCF7 [5]): Active | CC50 (MCF7 [6]): > 64 µM | CC50 (MCF7 [7]): 7.6 µM | Activity (MCF7 [9]): Active

Drug metabolism (MCF7 [10]): Metabolite_Detected | Stability [11]: Stable | Stability [12]: Stable | Stability [13]: Stable | Stability [14]: Stable | fold change (FC) (Calf thymus DNA [2]): 4
SMILES: CC1=CC(C)=[N+]2C1=C(COC(=O)/N=C(\N)c1ccc(-c3[nH]c4cc(C(=N)N)ccc4c3Br)cc1)c1c(C)cc(C)n1[B-]2(C)C
Kd (Calf thymus DNA [3]): 10 µM | Activity [15]: Active | Activity (MCF7 [16]): Active | CC50 (MCF7 [6]): > 16 µM | CC50 (MCF7 [17]): 5.8 µM | CC50 (MCF7 [18]): 600 nM | Drug metabolism [19]: Metabolite detected | Drug metabolism [20]: Metabolite not detected | TIME [21]: 0.533 h | Drug metabolism [22]: Metabolite not detected
